According to ChEMBL document CHEMBL3872267, “Design and synthesis of phosphoryl-substituted diphenylpyrimidines (Pho-DPPYs) as potent Bruton's tyrosine kinase (BTK) inhibitors: Targeted treatment of B lymphoblastic leukemia cell lines” (Bioorg Med Chem, 2017):
pIC50: −log10 of the molar value.

Assays:
[1] = Antiproliferative activity against human Raji cells measured after 48 hrs by CCK-8 assay; format: functional, cell-based
How it was run: (§1)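 Cells seeded at 2000–3000 cells/well and kept one day at 37 °C, 5% CO₂ in RPMI1640 with 10% FBS. Viability was read by CCK-8 absorbance at 450 nm, and seeding was adjusted to give 0.5–1.2 absorbance. IC50 was derived by curve fitting.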

[2] = Antiproliferative activity against human Ramos cells measured after 48 hrs by CCK-8 assay; format: functional, cell-based; how it was run: as §1
[3] = molecular target: Tyrosine-protein kinase BTK (Homo sapiens, UniProt Q06187); experiment: Inhibition of human recombinant full-length N-terminal His-tagged BTK expressed in baculovirus infected Sf9 insect cells measured after 60 mins by ADP-Glo kinase assay
[4] = Cell cycle arrest in human Ramos cells assessed as accumulation at S phase at 10 uM measured after 48 hrs by propidium iodide based flow cytometry (reference value: 55.07 %); format: functional
How it was run: (§2)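 Ramos cells at about 2 × 10⁵ cells/well were treated for 48 h, then fixed overnight in 70% ethanol at 4 °C. After a PBS wash they were stained with propidium iodide for 10 min under subdued light. Cell-cycle phase distribution was determined by flow cytometry.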

[5] = Cell cycle arrest in human Ramos cells assessed as accumulation at G2/M phase at 10 uM measured after 48 hrs by propidium iodide based flow cytometry (reference value: 4.98 %); format: functional; how it was run: as §2
Ramos [6] = experiment: Induction of apoptosis in human Ramos cells assessed as necrotic cells at 10 uM measured after 48 hrs by Annexin V-FITC/propidium iodide based flow cytometry (reference value: 0.2 %); format: functional
How it was run: (§3)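 Ramos cells at 1–5 × 10⁵ cells/well were treated for 48 h in medium with 5% FBS, with a DMSO solvent control. They were […], stained with Annexin V-FITC/propidium iodide, and analysed by flow cytometry.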

Ramos [7] = experiment: Induction of apoptosis in human Ramos cells assessed as late apoptotic cells at 10 uM measured after 48 hrs by Annexin V-FITC/propidium iodide based flow cytometry relative to control; format: functional; how it was run: as §3
[8] = Cell cycle arrest in human Ramos cells assessed as accumulation at G0/G1 phase at 10 uM measured after 48 hrs by propidium iodide based flow cytometry (reference value: 39.95 %); format: functional; how it was run: as §2
Ramos [9] = experiment: Induction of apoptosis in human Ramos cells assessed as early apoptotic cells at 10 uM measured after 48 hrs by Annexin V-FITC/propidium iodide based flow cytometry relative to control; format: functional; how it was run: as §3
Ramos [10] = experiment: Induction of apoptosis in human Ramos cells assessed as viable cells at 10 uM measured after 48 hrs by Annexin V-FITC/propidium iodide based flow cytometry relative to control; format: functional; how it was run: as §3
Ramos [11] = experiment: Induction of apoptosis in human Ramos cells assessed as early apoptotic cells at 1 uM measured after 48 hrs by Annexin V-FITC/propidium iodide based flow cytometry relative to control; format: functional; how it was run: as §3
[12] = Cell cycle arrest in human Ramos cells assessed as accumulation at S phase at 5 uM measured after 48 hrs by propidium iodide based flow cytometry (reference value: 55.07 %); format: functional; how it was run: as §2
[13] = Cell cycle arrest in human Ramos cells assessed as accumulation at G2/M phase at 5 uM measured after 48 hrs by propidium iodide based flow cytometry (reference value: 4.98 %); format: functional; how it was run: as §2
Ramos [14] = experiment: Induction of apoptosis in human Ramos cells assessed as viable cells at 5 uM measured after 48 hrs by Annexin V-FITC/propidium iodide based flow cytometry relative to control; format: functional; conditions: read-out: Activity; how it was run: as §3
[15] = Cell cycle arrest in human Ramos cells assessed as accumulation at G2/M phase at 1 uM measured after 48 hrs by propidium iodide based flow cytometry (reference value: 4.98 %); format: functional; how it was run: as §2
Ramos [16] = experiment: Induction of apoptosis in human Ramos cells assessed as necrotic cells at 1 uM measured after 48 hrs by Annexin V-FITC/propidium iodide based flow cytometry (reference value: 0.2 %); format: functional; how it was run: as §3
Ramos [17] = experiment: Induction of apoptosis in human Ramos cells assessed as late apoptotic cells at 1 uM measured after 48 hrs by Annexin V-FITC/propidium iodide based flow cytometry relative to control; format: functional; how it was run: as §3
Ramos [18] = experiment: Induction of apoptosis in human Ramos cells assessed as viable cells at 1 uM measured after 48 hrs by Annexin V-FITC/propidium iodide based flow cytometry relative to control; format: functional; conditions: read-out: Activity; how it was run: as §3
[19] = Cell cycle arrest in human Ramos cells assessed as accumulation at G0/G1 phase at 5 uM measured after 48 hrs by propidium iodide based flow cytometry (reference value: 39.95 %); format: functional; how it was run: as §2
Ramos [20] = experiment: Induction of apoptosis in human Ramos cells assessed as late apoptotic cells at 5 uM measured after 48 hrs by Annexin V-FITC/propidium iodide based flow cytometry relative to control; format: functional; how it was run: as §3
Ramos [21] = experiment: Induction of apoptosis in human Ramos cells assessed as necrotic cells at 5 uM measured after 48 hrs by Annexin V-FITC/propidium iodide based flow cytometry (reference value: 0.2 %); format: functional; how it was run: as §3
Ramos [22] = experiment: Induction of apoptosis in human Ramos cells assessed as early apoptotic cells at 5 uM measured after 48 hrs by Annexin V-FITC/propidium iodide based flow cytometry relative to control; format: functional; how it was run: as §3
[23] = Cell cycle arrest in human Ramos cells assessed as accumulation at G0/G1 phase at 1 uM measured after 48 hrs by propidium iodide based flow cytometry (reference value: 39.95 %); format: functional; how it was run: as §2
[24] = Cell cycle arrest in human Ramos cells assessed as accumulation at S phase at 1 uM measured after 48 hrs by propidium iodide based flow cytometry (reference value: 55.07 %); format: functional; how it was run: as §2

Chain of Tyrosine-protein kinase BTK (Q06187 whole entry): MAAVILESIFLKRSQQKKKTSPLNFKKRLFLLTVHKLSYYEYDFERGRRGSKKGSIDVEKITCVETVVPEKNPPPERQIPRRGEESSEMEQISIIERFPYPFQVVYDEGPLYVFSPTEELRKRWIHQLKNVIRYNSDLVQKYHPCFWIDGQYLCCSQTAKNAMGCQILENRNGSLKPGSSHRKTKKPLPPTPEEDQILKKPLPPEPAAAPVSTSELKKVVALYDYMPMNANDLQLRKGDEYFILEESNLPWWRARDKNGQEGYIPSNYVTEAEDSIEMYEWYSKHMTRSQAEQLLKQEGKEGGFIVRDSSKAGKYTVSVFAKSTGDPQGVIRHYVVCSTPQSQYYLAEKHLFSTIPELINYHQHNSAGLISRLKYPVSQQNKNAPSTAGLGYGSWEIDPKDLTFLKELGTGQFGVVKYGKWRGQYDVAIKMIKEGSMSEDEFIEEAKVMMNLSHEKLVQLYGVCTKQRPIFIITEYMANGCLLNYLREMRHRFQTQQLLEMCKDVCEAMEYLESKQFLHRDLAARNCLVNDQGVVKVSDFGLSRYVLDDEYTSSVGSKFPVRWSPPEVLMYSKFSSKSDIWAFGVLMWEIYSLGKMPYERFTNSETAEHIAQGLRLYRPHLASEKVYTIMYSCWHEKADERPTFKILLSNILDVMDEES

SMILES | pIC50 [1] | pIC50 [2] | pIC50 [3] | Activity [4] | Activity [5] | Activity [8] | further results
C=CC(=O)Nc1cccc(Nc2nc(Nc3ccc(OCCCP(=O)(OCC)OCC)cc3)ncc2Cl)c1 | 5.22 | 5.27 | 7.97 |  |  |  | 
C=CC(=O)Nc1cccc(Nc2nc(Nc3ccc(OCCCP(=O)(OCC)OCC)cc3)ncc2F)c1 | 4.79 | 4.94 | 7.67 |  |  |  | 
C=CC(=O)Nc1cccc(Nc2nc(Nc3ccc(CP(=O)(OCC)OCC)cc3)ncc2F)c1 | 4.46 | 5.03 | 7.49 |  |  |  | 
C=CC(=O)Nc1cccc(Nc2nc(Nc3ccc(OCCOC)cc3)ncc2F)c1 [SPEBRUTINIB] |  |  |  | 47.9% | 20.9% | 31% | Activity (Ramos [6]): 4.3%; Activity (Ramos [7]): 20.4%; Activity (Ramos [9]): 21.1%; viability at 10 µM (Ramos [10]; Homo sapiens, Ramos, 48 h, read-out: Activity): 54.2%
C=CC(=O)Nc1cccc(Nc2nc(Nc3ccc(CP(=O)(OCC)OCC)cc3)ncc2Cl)c1 | 4.87 | 4.93 | 8.91 |  |  |  | 
C=CC(=O)Nc1cccc(Nc2nc(Nc3ccc(OCCCP(=O)(OCC)N4CCOCC4)cc3)ncc2Cl)c1 (stereo not drawn) | 5.17 | 5.50 | 9.09 | 50.8% | 11.2% | 38% | Activity (Ramos [11]): 27.7%; Activity [12]: 54.3%; Activity [13]: 9.29%; viability at 5 µM (Ramos [14]): 40.2%; Activity [15]: 7.68%; Activity (Ramos [16]): 15.6%; Activity (Ramos [17]): 5.9%; viability at 1 µM (Ramos [18]): 50.9%; Activity [19]: 36.4%; Activity (Ramos [20]): 7.5%; Activity (Ramos [21]): 14.7%; Activity (Ramos [22]): 37.6%; Activity [23]: 36.9%; Activity [24]: 55.4%
C=CC(=O)Nc1cccc(Nc2nc(Nc3ccc(CP(=O)(OCC)N4CCOCC4)cc3)ncc2Cl)c1 (stereo not drawn) | 5.11 | 4.56 | 6.95 |  |  |  | 
C=CC(=O)N1CCC[C@@H](n2nc(-c3ccc(Oc4ccccc4)cc3)c3c(N)ncnc32)C1 [IBRUTINIB] |  |  |  | 50.2% | 6.57% | 43.2% | Activity (Ramos [6]): 0.1%; Activity (Ramos [9]): 37%; Activity (Ramos [10]): 52%
